Measured values taken from ChEMBL document CHEMBL4406880, “Design, synthesis, and bioactivity of dihydropyrimidine derivatives as kinesin spindle protein inhibitors” (Bioorg Med Chem, 2019).

Assays:
Assay type in all cases: functional
MOLT-4 = assay: Growth inhibition of human MOLT4 cells assessed as growth percentage at 10 uM incubated for 48 hrs by sulforhodamine B assay relative to control; settings: MOLT-4, 48 h, read-out: Activity
Method in brief: (§1)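 NCI-60 one-dose screen. Cells in RPMI 1640 with 5% FBS and 2 mM L-glutamine, seeded at 5,000–40,000 cells/well according to doubling time, and preincubated overnight at 37 °C, 5% CO2. A time-zero plate was TCA-fixed at drug addition. Compound from DMSO stock, final 10 µM, 48 h; DMSO vehicle controls. Fixation with TCA, 10% final (16% for suspension cells). SRB stain, Tris solubilization, A515. Result given as % growth versus untreated cells.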

CAKI-1 = assay: Growth inhibition of human Caki1 cells assessed as growth percentage at 10 uM incubated for 48 hrs by sulforhodamine B assay relative to control; settings: CAKI-1, 48 h, read-out: Activity
Method in brief: (§2)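 NCI-60 one-dose screen: cells in RPMI 1640 with 5% FBS and 2 mM L-glutamine, plated at 5,000–40,000 cells/well and preincubated 24 h at 37 °C, 5% CO2. Compound is added from a DMSO stock to a final 10 µM and incubated 48 h. Cells are TCA-fixed and stained with sulforhodamine B, read at 515 nm. Output is % growth versus untreated control, with a time-zero plate.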

MDA-MB-435 = assay: Growth inhibition of human MDA-MB-435 cells assessed as growth percentage at 10 uM incubated for 48 hrs by sulforhodamine B assay relative to control; settings: MDA-MB-435, 48 h, read-out: Activity; method in brief: as §1
NCI-H23 = assay: Growth inhibition of human NCI-H23 cells assessed as growth percentage at 10 uM incubated for 48 hrs by sulforhodamine B assay relative to control; settings: NCI-H23, 48 h, read-out: Activity; method in brief: as §1
UO-31 = assay: Growth inhibition of human UO31 cells assessed as growth percentage at 10 uM incubated for 48 hrs by sulforhodamine B assay relative to control; settings: UO-31, 48 h, read-out: Activity
Method in brief: (§3)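 NCI-60 single-dose screen. Cells were grown in RPMI 1640 with 5% FBS and 2 mM L-glutamine and plated at 5,000–40,000 cells/well. After an overnight preincubation at 37 °C in 5% CO2, compound was added at a final 10 µM from a DMSO stock, with DMSO/PBS controls. After 48 h, cells were TCA-fixed and stained with 0.4% SRB, and absorbance was read at 515 nm. Growth is given as a percentage of untreated control.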

HOP-92 = assay: Growth inhibition of human HOP92 cells assessed as growth percentage at 10 uM incubated for 48 hrs by sulforhodamine B assay relative to control; settings: HOP-92, 48 h, read-out: Activity; method in brief: as §1
OVCAR-3 = assay: Growth inhibition of human OVCAR3 cells assessed as growth percentage at 10 uM incubated for 48 hrs by sulforhodamine B assay relative to control; settings: OVCAR-3, 48 h, read-out: Activity; method in brief: as §1
MCF7 = assay: Growth inhibition of human MCF7 cells assessed as growth percentage at 10 uM incubated for 48 hrs by sulforhodamine B assay relative to control; settings: MCF7, 48 h, read-out: Activity; method in brief: as §1
HCC 2998 = assay: Growth inhibition of human HCC2998 cells assessed as growth percentage at 10 uM incubated for 48 hrs by sulforhodamine B assay relative to control; settings: HCC 2998, 48 h, read-out: Activity; method in brief: as §2
HT-29 = assay: Growth inhibition of human HT-29 cells assessed as growth percentage at 10 uM incubated for 48 hrs by sulforhodamine B assay relative to control; settings: HT-29, 48 h, read-out: Activity; method in brief: as §1
OVCAR-8 = assay: Growth inhibition of human OVCAR8 cells assessed as growth percentage at 10 uM incubated for 48 hrs by sulforhodamine B assay relative to control; settings: OVCAR-8, 48 h, read-out: Activity; method in brief: as §3
SF-539 = assay: Growth inhibition of human SF539 cells assessed as growth percentage at 10 uM incubated for 48 hrs by sulforhodamine B assay relative to control; settings: SF-539, 48 h, read-out: Activity; method in brief: as §3
RXF 393 = assay: Growth inhibition of human RXF393 cells assessed as growth percentage at 10 uM incubated for 48 hrs by sulforhodamine B assay relative to control; settings: RXF 393, 48 h, read-out: Activity; method in brief: as §3
BT-549 = assay: Growth inhibition of human BT549 cells assessed as growth percentage at 10 uM incubated for 48 hrs by sulforhodamine B assay relative to control; settings: BT-549, 48 h, read-out: Activity; method in brief: as §2
DU-145 = assay: Growth inhibition of human DU145 cells assessed as growth percentage at 10 uM incubated for 48 hrs by sulforhodamine B assay relative to control; settings: DU-145, 48 h, read-out: Activity; method in brief: as §2
IGROV-1 = assay: Growth inhibition of human IGROV1 cells assessed as growth percentage at 10 uM incubated for 48 hrs by sulforhodamine B assay relative to control; settings: IGROV-1, 48 h, read-out: Activity; method in brief: as §1
TK-10 = assay: Growth inhibition of human TK10 cells assessed as growth percentage at 10 uM incubated for 48 hrs by sulforhodamine B assay relative to control; settings: TK-10, 48 h, read-out: Activity; method in brief: as §3
CCRF-CEM = assay: Growth inhibition of human CCRF-CEM cells assessed as growth percentage at 10 uM incubated for 48 hrs by sulforhodamine B assay relative to control; settings: read-out: Activity; method in brief: as §2
Hs-578T = assay: Growth inhibition of human Hs 578T cells assessed as growth percentage at 10 uM incubated for 48 hrs by sulforhodamine B assay relative to control; settings: read-out: Activity; method in brief: as §1
T47D = assay: Growth inhibition of human T47D cells assessed as growth percentage at 10 uM incubated for 48 hrs by sulforhodamine B assay relative to control; settings: read-out: Activity; method in brief: as §3
SNB-19 = assay: Growth inhibition of human SNB19 cells assessed as growth percentage at 10 uM incubated for 48 hrs by sulforhodamine B assay relative to control; settings: SNB-19, 48 h, read-out: Activity; method in brief: as §3
NCI/ADR-RES = assay: Growth inhibition of human NCI/ADR-RES cells assessed as growth percentage at 10 uM incubated for 48 hrs by sulforhodamine B assay relative to control; settings: read-out: Activity; method in brief: as §1
786-0 = assay: Growth inhibition of human 786-0 cells assessed as growth percentage at 10 uM incubated for 48 hrs by sulforhodamine B assay relative to control; settings: 786-0, 48 h, read-out: Activity; method in brief: as §2
SK-MEL-28 = assay: Growth inhibition of human SK-MEL-28 cells assessed as growth percentage at 10 uM incubated for 48 hrs by sulforhodamine B assay relative to control; settings: SK-MEL-28, 48 h, read-out: Activity; method in brief: as §3
COLO 205 = assay: Growth inhibition of human COLO205 cells assessed as growth percentage at 10 uM incubated for 48 hrs by sulforhodamine B assay relative to control; settings: COLO 205, 48 h, read-out: Activity; method in brief: as §2
MDA-MB-468 = assay: Growth inhibition of human MDA-MB-468 cells assessed as growth percentage at 10 uM incubated for 48 hrs by sulforhodamine B assay relative to control; settings: MDA-MB-468, 48 h, read-out: Activity; method in brief: as §1

Compound	growth at 10 µM (MOLT-4) [%]	growth at 10 µM (CAKI-1) [%]	growth at 10 µM (NCI-H23) [%]	growth at 10 µM (UO-31) [%]	growth at 10 µM (HOP-92) [%]	growth at 10 µM (MCF7) [%]	growth at 10 µM (HCC 2998) [%]	growth at 10 µM (HT-29) [%]	growth at 10 µM (OVCAR-8) [%]	growth at 10 µM (SF-539) [%]	growth at 10 µM (RXF 393) [%]	growth at 10 µM (BT-549) [%]	growth at 10 µM (DU-145) [%]	growth at 10 µM (IGROV-1) [%]	growth at 10 µM (TK-10) [%]	growth at 10 µM (Hs-578T) [%]	growth at 10 µM (T47D) [%]	growth at 10 µM (SNB-19) [%]	growth at 10 µM (NCI/ADR-RES) [%]	growth at 10 µM (786-0) [%]	also measured
COCCOC(=O)C1=C(C)NC(=S)NC1c1ccc2c(c1)OCO2 (racemic)	96.9	99.8	96.2	87.8	108	89.6	110	96.7	102	99.2	101	109	108	105	104	104	94.8	100	103	107	growth at 10 µM (MDA-MB-435): 104%; growth at 10 µM (OVCAR-3): 111%; growth at 10 µM (CCRF-CEM): 104%; growth at 10 µM (SK-MEL-28): 114%; growth at 10 µM (COLO 205): 117%
COCCOC(=O)C1=C(C)NC(=S)N(C(C)=O)C1c1ccc2c(c1)OCO2 (racemic)	103	97.4	99.1	82	85.4	102	113	106	99.3	97.6	111	103	106	106	102	93.7	86.9	99.3	99.8	108	growth at 10 µM (MDA-MB-435): 103%; growth at 10 µM (OVCAR-3): 101%; growth at 10 µM (MDA-MB-468): 105%; growth at 10 µM (SK-MEL-28): 106%; growth at 10 µM (COLO 205): 100%
CC1=C(C(=O)OCc2ccccc2)C(c2ccc3c(c2)OCO3)n2c(nc3ccccc32)N1 (racemic)	37.1 to 41	24 to 34.3	49.3 to 56	28 to 51.1	32 to 78.5	9 to 20.6	50 to 56.4	7 to 14.4	39 to 46.7	9.94 to 21	30 to 53.2	44 to 50.5	49 to 53.5	36 to 41.4	64 to 65.6	0.75 to 14	31 to 40.9	33 to 41.6	20 to 23.2	31 to 43.1	growth at 10 µM (CCRF-CEM): 24.9 to 31%; growth at 10 µM (SK-MEL-28): 52 to 61.8%; growth at 10 µM (COLO 205): 37.2 to 43%
CC1=C(C(=O)OCc2ccccc2)C(c2ccc3c(c2)OCO3)NC(=S)N1 (racemic)	78.2	81.8	94.5	89.2	99	86.8	120	105	97.5	99.3	94.4	103	101	97.6	105	90.2	74	103	105	105	growth at 10 µM (MDA-MB-435): 93.6%; growth at 10 µM (OVCAR-3): 98.4%; growth at 10 µM (CCRF-CEM): 100%; growth at 10 µM (SK-MEL-28): 106%; growth at 10 µM (COLO 205): 117%
